# Experimental data: ChEMBL document CHEMBL1130051, “9-Benzyladenines: potent and selective cAMP phosphodiesterase inhibitors” (J Med Chem, 1997)
# How the values were obtained:
# [1] = biological target: T1, Phosphodiesterase 4 (Homo sapiens, UniProt P27815+Q08499+Q07343+Q08493); experiment: Inhibition of phosphodiesterase 4 at 1 uM cAMP; type: protein assay
# Summary of the method: (§1)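 Enzyme activity was measured at 1 μM substrate, and the drug concentration giving 50% inhibition was taken as the IC50. IC50 was calculated by linear regression (r = 0.95) as the mean of three determinations, with experimental error about 15%. Values above 200 μM were reported as ns.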
# [2] = biological target: T2, Phosphodiesterase 3 (Homo sapiens, UniProt Q14432+Q13370); experiment: Inhibition of phosphodiesterase 3 at 1 uM cAMP; type: protein assay; summary of the method: as §1
# [3] = biological target: Phosphodiesterase 1 (Homo sapiens, UniProt P54750+Q01064+Q14123); experiment: Inhibition of phosphodiesterase 1; type: protein assay; summary of the method: as §1
# [4] = biological target: T3, cGMP-specific 3',5'-cyclic phosphodiesterase (Homo sapiens, UniProt O76074); experiment: Inhibition of phosphodiesterase 5; summary of the method: as §1
# [5] = biological target: Adenosine A2 receptor (Homo sapiens, UniProt P29275+P29274); experiment: Displacement of [3H]NECA from Adenosine A2 receptor; type: protein assay
# [6] = biological target: T1, Phosphodiesterase 4; experiment: Inhibition of Phosphodiesterase 4; type: protein assay
# [7] = biological target: T4, Adenosine receptor A1 (Homo sapiens, UniProt P30542); experiment: Displacement of [3H]CHA from Adenosine A1 receptor
# T4 sequence (P30542 whole entry): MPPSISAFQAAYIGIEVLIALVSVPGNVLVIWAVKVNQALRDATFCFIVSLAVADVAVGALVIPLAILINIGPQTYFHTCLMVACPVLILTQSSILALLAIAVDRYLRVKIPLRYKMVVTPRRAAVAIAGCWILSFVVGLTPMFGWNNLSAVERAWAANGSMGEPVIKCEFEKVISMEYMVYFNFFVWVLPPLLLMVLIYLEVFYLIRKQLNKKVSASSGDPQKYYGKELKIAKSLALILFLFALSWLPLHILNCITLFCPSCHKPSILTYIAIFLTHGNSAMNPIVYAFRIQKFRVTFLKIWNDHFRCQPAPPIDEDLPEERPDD
# [8] = biological target: T2, Phosphodiesterase 3; experiment: Inhibitory concentration against Phosphodiesterase 3 was tested by linear regression; type: protein assay; summary of the method: as §1
# [9] = biological target: GABA-A receptor; anion channel; experiment: Displacement of [3H]diazepam from rat brain GABA-A benzodiazepine receptor
# [10] = biological target: T3, cGMP-specific 3',5'-cyclic phosphodiesterase; experiment: Inhibition of Phosphodiesterase 5
Structure (SMILES),IC50 [1] [µM],IC50 [2] [µM],further results
Nc1nc(C(F)(F)F)nc2c1ncn2Cc1ccccc1,1.8,101,
CN(C)c1nc(C(F)(F)F)nc2c1ncn2Cc1ccccc1,11,61,
CNc1nc(C(F)(F)F)nc2c1ncn2C,11,331,
CNc1ncnc2c1ncn2Cc1ccccc1.CS(=O)(=O)O,4.6,339,
CNc1nc(C(F)(F)F)nc2c1ncn2CCc1ccccc1,0.75,> 200,
CCCCNc1ncnc2c1ncn2Cc1ccccc1F.Cl,53,> 200,
Cl.Fc1ccccc1Cn1cnc2c(N3CCCCC3)ncnc21,121,> 200,
Nc1ncnc2c1ncn2Cc1ccccc1 [9-BENZYL-9H-ADENINE],160,> 200,
CCCCCC[C@@H]([C@@H](C)O)n1cnc2c(N)ncnc21 [EHNA],,,Ki [6]: > 200 µM; Ki [10]: > 200 µM

# Continued, in another order:
IC50 [1] [µM],IC50 [2] [µM],Structure (SMILES),further results
54,> 200,CNc1ncnc2c1nc(C)n2Cc1ccccc1F.CS(=O)(=O)O,
0.04,380,CNc1nc(C(F)(F)F)nc2c1ncn2Cc1ccccc1F,IC50 [3]: 40 µM; IC50 [4]: 5 µM
3,,CNc1ncnc2c1ncn2Cc1ccccc1F.CS(=O)(=O)O,IC50 [5]: > 100 µM; Ki [6]: 2 µM; IC50 [7]: > 100 µM; IC50 [8]: 121 µM; IC50 [9]: 13 µM; Ki [10]: 6.5 µM
0.2,250,CNc1nc(C)nc2c1ncn2Cc1ccccc1F.CS(=O)(=O)O,
0.5,> 200,CNc1nc(-c2ccccc2)nc2c1ncn2Cc1ccccc1F.CS(=O)(=O)O,
